Bioassay records: PubChem BioAssay, several laboratories
14-3-3 Bad inh: disrupts binding of bovine 14-3-3 zeta to phospho-Bad peptide | P63103 | TR-FRET 14-3-3zeta/Dy647-pBad peptide displacement, 1 h | inhibition, % at 21.7 µM | actives 0.71% (n = 220,000);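 active means inhibition above about 70%, limit read from the data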
TbHK1 inh: blocks Trypanosoma brucei hexokinase 1 activity. inhibition, % at 10 µM. recombinant TbHK1, G6PDH-coupled NADH A340. AID 1430. actives 0.11% (n = 220,000);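 active means inhibition of 50% or more in the single-dose primary screen; inactive means inhibition below 50%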
Hck Nef HTS: human Hck-Nef kinase inhibition; AID 463187; Recombinant Hck-YEEI plus Nef, Z-Lyte FRET kinase assay; P08631; inhibition, % at 20 µM; actives 0.68% (n = 220,000);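 active means Hck-Nef kinase inhibition above about 50%, limit read from the data; inactive means inhibition below that limit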
MDM2 E3 inh: Mdm2 E3 ligase (human) inhibition | actives 0.11% (n = 210,000) | Q00987 | cell-based MDM2 ubiquitination luciferase reporter, 2 h; 0 = plate control, 100 = twice control, blank-subtracted | signal enhancement, % at 5 µM;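 active means signal enhancement of 30% or more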;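 further: luminescence tracks abundance of the self-degrading MDM2-luciferase fusion protein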
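Test system: stable mammalian line carrying autodegrading MDM2–luciferase fusion reporter; quantity: 2000 cells in each well; times: 4 h cell settling then 2 h compound exposure, 37 °C; detection: luminescence with SteadyLite reagent, 15 min at room temperature; evaluation: percent signal gain over controls, blank-subtracted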
Wee1 stabilizer: inhibitors of human Wee1 degradation; actives 1.2% (n = 220,000); reporter increase, % at 5 µM; AID 1321; HeLa Luc-Wee1K328M stability, luciferase luminescence; 100% = proteasome inhibitor MG132 effect; P30291;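 active means activation above the mean of all tested compounds plus 3 SD, set per screening run, cut at about 8.8% in these data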;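 further: cells exposed to compound for 20 h before luminescence read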
Target sequence (P30291 whole entry K328M): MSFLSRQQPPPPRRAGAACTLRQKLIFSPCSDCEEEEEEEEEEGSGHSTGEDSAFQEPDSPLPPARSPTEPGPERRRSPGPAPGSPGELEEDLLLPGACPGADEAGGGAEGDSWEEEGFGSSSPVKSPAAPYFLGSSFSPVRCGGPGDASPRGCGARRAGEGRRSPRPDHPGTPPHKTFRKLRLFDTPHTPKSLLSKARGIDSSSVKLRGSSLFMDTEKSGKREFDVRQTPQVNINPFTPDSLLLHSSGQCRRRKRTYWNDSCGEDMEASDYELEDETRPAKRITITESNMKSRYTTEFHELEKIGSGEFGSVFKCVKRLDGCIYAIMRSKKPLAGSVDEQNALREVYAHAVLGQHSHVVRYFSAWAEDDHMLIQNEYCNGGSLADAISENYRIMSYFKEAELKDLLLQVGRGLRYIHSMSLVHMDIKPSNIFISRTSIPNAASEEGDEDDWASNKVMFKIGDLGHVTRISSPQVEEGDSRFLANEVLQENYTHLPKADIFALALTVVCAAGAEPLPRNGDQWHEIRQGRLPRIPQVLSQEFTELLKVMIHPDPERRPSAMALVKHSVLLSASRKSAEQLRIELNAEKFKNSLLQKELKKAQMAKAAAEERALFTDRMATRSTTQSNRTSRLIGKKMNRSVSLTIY
Wee1 degr conf: human Wee1 degradation inhibition, confirmation | actives 4% (n = 1,100) | AID 1410 | activation, % at 5 µM | shares compounds with Wee1 stabilizer | HeLa Luc-Wee1K328M degradation, luminescence; vehicle 0%, proteasome-blocked wells 100%; in the data active means activation above about 8.9%
Hits are given with their value; i = inactive; nt = not tested or not shown. Shown are actives, neighbours in structure and some others; about 2.7% of the full set was active somewhere.

SMILES | 14-3-3 Bad inh | TbHK1 inh | Hck Nef HTS | MDM2 E3 inh | Wee1 stabilizer | Wee1 degr conf
Cc1cc(NC(=O)COC(=O)C(Cc2ccccc2)NC(=O)c2ccco2)no1 (stereo not given) | i | i | i | i | 21 | i
Cc1ccc(S(=O)(=O)N2CCOCC2)cc1C(=O)N(C)CCOc1ccc(Cl)cc1 | i | i | i | i | 12 | i
Cc1ccc(N2CCN(C(=O)N3CCOCC3)CC2)cc1C | i | i | i | i | 12 | i
Cc1ccc(S(=O)(=O)N2c3ccccc3OCC2C(C)(C)C)cc1 (stereo not given) | i | i | i | i | 21 | i
O=C(CSc1nc2c(c(=O)[nH]1)CCC2)Nc1cccc(Cl)c1 | nt | i | i | i | i | nt
CN1/C(=C\C(=O)COC(=O)CNC(=O)c2ccc3ccccc3c2)C(C)(C)c2ccccc21 | i | i | i | i | i | nt
C=CCn1c(SCC(=O)Nc2cc(NC(C)=O)ccc2OC)nnc1-c1ccccn1 | i | i | i | i | 12 | i
COc1ccc2[nH]c3c(=O)n(CCCCC(=O)NCCC(C)C)c(=S)[nH]c3c2c1 | i | i | i | i | i | nt
Cc1cc(C(=O)OCC(=O)Nc2cc(C(F)(F)F)ccc2N2CCOCC2)c(C)o1 | nt | i | i | i | i | nt
O=C(/C=C/c1ccc(Cl)c(Cl)c1)N1CCc2ccccc21 | i | i | i | i | 19 | i
Cc1cc(C)cc(-n2c(C)cc(/C=N/NC(=O)CN(c3c(C)cccc3C)S(C)(=O)=O)c2C)c1 | i | i | i | i | i | nt
O=S(=O)(c1ccc(Cl)cc1Cl)n1ccc2cccnc21 | i | i | i | i | 12 | i
Cc1ccc2c(CC(=O)N3CCc4ccccc43)coc2c1 | i | i | i | i | 18 | i
COc1ccc(Cn2c(-c3ccc(C)cc3)c[n+]3ccccc23)cc1 | i | i | i | i | i | nt
O=c1cc(/C=C/c2ccccc2)oc2c1ccc1ccccc12 | i | i | i | i | 11 | i
Cc1cc(/C=C2\SC(=S)NC2=O)c(C)n1-c1ccccc1 | i | i | 53 | i | 15 | i
COC(=O)[C@H](CC(C)C)NC(=O)N1CCC(C)CC1 | i | i | i | i | i | nt
CCOc1ccc(NC(=S)Nc2ccc(C)c([N+](=O)[O-])c2)cc1 | i | i | i | i | 13.7 | i
Cc1c(O)ccc2c(O)c(NC(=O)c3ccc4c(c3)CCC(C)(C)O4)c(=O)oc12 | i | i | i | i | 12 | i
COc1ccc(-c2nc(NC(=O)c3n[nH]c(=O)c4ccccc34)sc2C)cc1 | i | i | i | i | 32 | i
O=C(c1ccc(S(=O)(=O)N2CCCC2)cc1)N1CCCc2ccccc21 | i | i | i | i | i | nt
CCc1cccc(CC)c1N(COC)C(=O)Cn1ccccc1=N | i | i | i | i | 13 | i
CCN(CC)c1ccc(/C=N/NC(=O)c2ccco2)cc1 | i | i | i | i | 20 | 13
N#Cc1nc(Cc2cccc3ccccc23)oc1NCCCN1CCOCC1 | i | i | i | i | i | nt
Cc1cc(C)n(-c2ccc(C(=O)Nc3ccccc3N3CCOCC3)cc2)n1 | i | i | i | i | i | nt
SMILES | 14-3-3 Bad inh | TbHK1 inh | Hck Nef HTS | MDM2 E3 inh | Wee1 stabilizer | Wee1 degr conf
O=c1[nH]c2ccccc2nc1/C=C(\O)c1cccs1 | i | i | i | i | 16 | 9.6
CCOC(=O)CSc1nnc(CNC(=O)c2ccccc2OC)n1-c1ccc(OC)cc1 | i | i | i | i | 12 | i
Cc1cccc2cc3c(N)c(C(=O)N4CCOCC4)sc3nc12 | i | i | i | i | 14 | i
O=C(NNC(=S)Nc1cccc(C(F)(F)F)c1)c1ccccc1Cl | i | i | i | i | 12 | i
Nc1nc(NC(=O)c2ccccc2)nn1-c1ccccc1 | i | i | i | i | i | nt
CCCn1c(SCC(=O)C(C)(C)C)nc2ccccc21 | i | i | i | i | i | nt
COC(=O)C1=C(C)NC(=O)NC1c1ccc(OC(=O)c2ccco2)cc1 (stereo not given) | i | i | i | i | i | nt
CN(C)CC(C)(C)CNC(C(=O)Nc1ccc(Cl)cc1C(F)(F)F)c1ccccc1 (stereo not given) | i | i | i | i | i | nt
C=CCSc1nnc(NC(=O)CSc2nc(CCC)cc(=O)[nH]2)s1 | i | i | i | i | i | nt
Cc1ccc2nc(C3CCN(CC(=O)Nc4ccc5c(c4)OCCO5)CC3)[nH]c2c1 | i | i | i | i | 12 | i
Cc1ccc(C(=O)NNC(=S)NC(=O)COc2ccccc2)cc1 | i | i | i | i | 14 | i
O=C(CSc1nc2[nH]ncc2c(=O)n1-c1ccccc1)N1CCCCCC1 | i | i | i | i | 12 | i
Cn1c(-c2cccc(Br)c2)n[nH]c1=O | i | i | i | i | i | nt
Cc1ccccc1OCc1csc(N)n1 | i | i | i | i | 16 | i
Cc1nn(Cc2ccccc2)c(C)c1NC(=O)CSc1nc2sc3c(c2c(=O)n1C)CCC3 | nt | i | i | nt | i | nt
Cc1ccc(-c2nc3ccc(C(=O)O)cc3nc2-c2ccc(C)cc2)cc1 | i | i | i | i | i | nt
COc1cccc(N2C(=O)[C@H]3C(C(=O)c4cnccn4)=NN[C@H]3C2=O)c1 | i | i | i | nt | 21 | i
C/C(=C\C(=O)c1ccc(Br)cc1)NCc1ccc(C)cc1 | i | i | i | i | i | nt
C#CCNC(=O)C1=C[C@H](c2ccc(C(F)(F)F)cc2)[C@@H](CCCO)[C@H](OCC)O1 | i | i | i | nt | i | nt
O=C(NNC(=O)c1cc(O)c(O)c(O)c1)NC1CCCCC1 | i | i | i | i | i | nt
O=C(NC(=S)N(CCO)Cc1ccccc1)c1cc(Br)ccc1Cl | i | i | i | i | 11 | i
COc1ccc(-c2cc(=NC(CC(C)C)C(=O)O)c3cc(C)ccc3o2)cc1 (stereo not given) | i | i | i | i | 11.8 | i
Brc1cc2c(cc1Br)OCCOCCOCCOCCO2 | i | i | i | i | 19 | i
C(=N\Nc1nc2ccccc2[nH]1)/c1ccc2c(c1)OCCO2 | i | i | i | i | 11 | i
N#Cc1c(-c2cccs2)cc(C2CC2)nc1SCC(N)=O | i | i | i | i | i | nt
SMILES | 14-3-3 Bad inh | TbHK1 inh | Hck Nef HTS | MDM2 E3 inh | Wee1 stabilizer | Wee1 degr conf
COc1ccc(CN2CCNC(=O)C2CC(=O)NCc2cnn(C)c2)cc1OC (stereo not given) | i | i | i | i | i | nt
Cc1cc(C(=O)N2CCN(CCc3ccccc3)CC2)no1 | i | i | i | i | i | nt
CCC(C)(C)n1nnnc1C(c1ccc2ncccc2c1)N1CCN(c2ccc(O)cc2)CC1 (stereo not given) | i | i | i | i | i | nt
CCc1nnc(NC(=O)CCc2c[nH]c3ccccc23)s1 | i | i | i | i | 15 | i
COc1ccccc1N(C)S(=O)(=O)c1ccc(Cl)c(C(=O)NC2=NCCS2)c1 | i | i | i | i | 11.8 | i
CC1(C)C(=O)NCCN1C(=O)CCCC(=O)O | i | i | i | i | 12 | i
Cc1ccsc1/C=N\NC(=O)c1cc(C(C)(C)C)[nH]n1 | i | i | i | i | 44.4 | i
COc1ccc(CN(Cc2cc3cc(OC)c(OC)cc3[nH]c2=O)C(=O)NC2CCCCC2)cc1 | i | i | i | i | i | nt
O=C(Nc1ccccn1)C1COc2ccccc2O1 (stereo not given) | i | i | i | i | i | nt
COc1ccc(N2CCN(C(=O)CCN3C(=S)NC(C)(C)CC3C)CC2)cc1 (stereo not given) | i | i | i | i | 11 | i
